Assay [1] in a line: Inhibition of bovine brain tubulin assembly assessed as decrease in turbidity after 20 mins. Further details: species or system Bos taurus. A digest of the protocol: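 Bovine brain tubulin at 1.0 mg/mL (10 μM) preincubated 15 min at 30 °C with varying compound concentrations, no GTP. Chilled on ice, then GTP added (0.4 mM final). Baseline taken at 0 °C, then rapid jump to 30 °C and turbidity rise followed spectrophotometrically for 20 min. IC50 is the concentration halving the turbidity increase.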

Another assay deals with OVCAR-3. Description: Antiproliferative activity against human OVCAR-3 cells after 96 hrs by WST-1 assay. Conditions: OVCAR-3, 96 h. In kind it is functional. (Tetrazolium dyes change colour on reduction, which living cells bring about.)
Another assay concerns MDA-MB-231. The assay can be described thus: Antiproliferative activity against human MDA-MB-231 cells after 96 hrs by WST-1 assay. Type of assay: functional. The settings on record: MDA-MB-231, 96 h. A digest of the protocol:
(§1)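 DU-145 and MDA-MB-231 cells kept in RPMI-1640 with 10% FBS, penicillin and streptomycin at 37 °C, 5% CO2. Seeded at 5000 cells/well and exposed to 10^-9–10^-4 M compound or vehicle for 96 h. Live cells counted by WST-1. Viability taken as percent of mean control and GI50 derived. Triplicate experiments.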

In another assay the test system is HCT-116. The assay can be described thus: Antiproliferative activity against human HCT116 cells after 96 hrs by WST-1 assay. In kind it is functional. The settings on record: HCT-116, 96 h.
For a further assay, the system named is SF-539. The assay can be described thus: Antiproliferative activity against human SF539 cells after 96 hrs by WST-1 assay. Type of assay: functional. The settings on record: SF-539, 96 h.
For another assay, the system named is UACC-62. The assay can be described thus: Antiproliferative activity against human UACC62 cells after 96 hrs by WST-1 assay. Conditions: UACC-62, 96 h. Type of assay: functional.
Another assay is filed under the species Bos taurus. Description: Displacement of [3H]colchicine from bovine brain tubulin at 5 uM after 10 mins. Background: Loss of bound radioactivity is the signal in a displacement assay; it reports binding, not function.
A further assay relates to DU-145. Description: Antiproliferative activity against human DU145 cells after 96 hrs by WST-1 assay. In kind it is functional. The settings on record: DU-145, 96 h. A digest of the protocol: as §1
A further assay has as its system SN12C. The assay can be described thus: Antiproliferative activity against human SN12C cells after 96 hrs by WST-1 assay. Type of assay: functional.
Another assay deals with HOP-62. Description: Antiproliferative activity against human HOP62 cells after 96 hrs by WST-1 assay. In kind it is functional. Conditions: HOP-62, 96 h.
The test system of another assay is MCF7. The assay can be described thus: Antiproliferative activity against human MCF7 cells after 96 hrs by WST-1 assay. In kind it is functional. The settings on record: MCF7, 96 h.

Molecules are shown by their SMILES.

On to `CCc1cc2c(cc1OS(N)(=O)=O)CC[C@@H]1[C@@H]2CC[C@]2(C)[C@@H](C[N+](=O)[O-])CC[C@@H]12`, for which the half-inhibitory concentration (IC50) in assay [1] came to 1700 nM. The GI50 with OVCAR-3 came to 25 nM; with MDA-MB-231 it was 170 nM; in the assay with HCT-116, 41 nM; in the assay on SF-539, 21 nM; in the assay on UACC-62 it was 63 nM; in the assay on DU-145 it was 140 nM. Besides, the GI50 in the assay with SN12C worked out at 66 nM; in the assay on HOP-62, 31 nM. The inhibition in the assay listed under Bos taurus worked out at 74%.

As for `COc1cc2c(cc1OS(=O)(=O)N(C)C)CC[C@@H]1[C@@H]2CC[C@]2(C)C(=O)CC[C@@H]12`, the half-maximal inhibitory concentration (IC50) in assay [1] is greater than 40000 nM. In the assay on MCF7, the GI50 was greater than 10000 nM.

In general, IC50 refers to the concentration needed to halve the response being measured. Broadly, the GI50 is the concentration that inhibits growth by half. Read a low GI50 as more potent growth inhibition. A word on the inhibition: it is the relative decrease from the control value, in per cent. A lower inhibition goes with little suppression.

These data come from ChEMBL document CHEMBL1156957, “Synthesis, antitubulin, and antiproliferative SAR of analogues of 2-methoxyestradiol-3,17-O,O-bis-sulfamate” (J Med Chem, 2010).
